Bioassay records from PubChem BioAssay.
PAD4 FP inh: human PAD4 inhibitors, primary screen, biochemical, fluorescence polarization, 1536-well format; recombinant PAD4, RCA probe fluorescence polarization; inhibition, % at 6.36 µM; Protein-arginine deiminase type-4 (Homo sapiens), Q9UM07; 330,000 compounds, 0.41% hits;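 active = percent inhibition above a cutoff equal to the mean of all tested compounds plus 3 SD, cut at about 15% in these data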;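 also: 0% = PAD4 with RCA probe and DMSO and 100% = probe without PAD4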
Target sequence (Q9UM07 whole entry, looked up): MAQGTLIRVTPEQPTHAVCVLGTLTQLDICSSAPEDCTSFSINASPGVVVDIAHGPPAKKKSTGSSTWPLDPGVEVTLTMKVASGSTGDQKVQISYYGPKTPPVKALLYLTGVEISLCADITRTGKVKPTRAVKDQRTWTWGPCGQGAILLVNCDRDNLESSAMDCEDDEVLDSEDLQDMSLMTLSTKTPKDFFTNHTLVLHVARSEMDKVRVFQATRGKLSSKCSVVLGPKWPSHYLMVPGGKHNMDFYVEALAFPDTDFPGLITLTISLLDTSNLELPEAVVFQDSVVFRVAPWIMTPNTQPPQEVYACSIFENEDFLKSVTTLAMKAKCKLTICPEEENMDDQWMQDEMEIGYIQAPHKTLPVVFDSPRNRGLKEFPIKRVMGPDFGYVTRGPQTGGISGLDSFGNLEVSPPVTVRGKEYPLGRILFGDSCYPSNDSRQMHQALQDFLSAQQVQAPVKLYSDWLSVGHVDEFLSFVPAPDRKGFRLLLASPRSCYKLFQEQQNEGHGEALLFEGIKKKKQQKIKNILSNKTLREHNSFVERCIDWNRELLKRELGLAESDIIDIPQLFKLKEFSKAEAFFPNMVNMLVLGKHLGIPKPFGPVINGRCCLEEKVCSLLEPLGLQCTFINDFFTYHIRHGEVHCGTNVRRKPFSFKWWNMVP
GSTO1 counter: inhibitors of recombinant GSTO1, primary screen, counter-screen for RBBP9 inhibitor project, biochemical, fluorescence polarization. inhibition, % at 5.96 µM. 300,000 compounds, 1.1% hits. Glutathione S-transferase omega-1 (Homo sapiens), P78417. activity-based probe fluorescence polarization. AID 1974, 2009;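 active = inhibition above the campaign mean inhibition plus 3 SD, cut at about 35% in these data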;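 also: 0% = GSTO1-1 with DMSO and 100% = wells lacking GSTO1-1 enzyme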
TDP2 inh: human TDP2 enzyme inhibitors, primary screen, biochemical, epi absorbance, recombinant enzyme; 370,000 compounds, 0.34% hits; AID 720702, 2013; T5PNP hydrolysis, p-nitrophenol absorbance 415 nm; inhibition, % at 12.8 µM; Tyrosyl-DNA phosphodiesterase 2 (Homo sapiens), O95551;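 active = inhibition above the mean of all tested compounds plus 3 SD, set per campaign, cut at about 25% in these data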;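 also: 0% = DMSO with enzyme and 100% = buffer with substrate but no TDP2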
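test system = human TDP2 enzyme | input = TDP2 enzyme at 120 nM final | medium = 50 mM Tris-HCl pH 7.5 with Mg2+, KCl, DTT, BSA | also added = T5PNP substrate, 5 mM | times = 2 h at 37 °C | technique = epi absorbance | benchmarks = high control without enzyme, low control DMSO plus TDP2 | replication = each compound tested once, singlicate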
Fh CTSL1 inh: Fasciola hepatica cathepsin L1 inhibitors, primary screen, counter-screen for PFM18AAP inhibitor project, biochemical, QFRET, fluorogenic peptide substrate | recombinant F. hepatica cathepsin L1, Z-Leu-Arg-MCA fluorescence | inhibition, % at 5.96 µM | 300,000 compounds, 0.49% hits;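 active = inhibition above the mean of all tested compounds plus 3 SD, set per screening campaign, cut at about 17% in these data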;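 also: 0% = plate median of test compound wells and 100% = 1 µM Z-Phe-Ala-diazomethylketone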
PRMT1 inh: PRMT1 methyltransferase inhibitors, primary screen, biochemical, fluorescence polarization | inhibition, % at 2.79 µM | 370,000 compounds, 1.3% hits | Protein arginine N-methyltransferase 1 (Homo sapiens), Q99873 | recombinant PRMT1, activity-based probe fluorescence polarization;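 active = inhibition above about 21% made by adding two undisclosed values, limit read from the data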
PRMT1 confirm: PRMT1 methyltransferase inhibitors, confirmation, biochemical, fluorescence polarization, triplicate | recombinant His-PRMT1, activity-based probe fluorescence polarization | inhibition, % at 2.79 µM | 3,300 compounds, 42% hits | shares compounds with PRMT1 inh;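 active = mean inhibition across replicates above the hit cutoff derived for the earlier primary screen, cut at about 22% in these data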
* hit, by the source's call; x = no result shown. In the library only some 2.5% were active in any assay of this set; here they are far more common.

SMILES	PAD4 FP inh	GSTO1 counter	TDP2 inh	Fh CTSL1 inh	PRMT1 inh	PRMT1 confirm
CC(C)(CNC(=O)c1cccc(S(=O)(=O)Nc2ccc(SC(F)F)cc2)c1)N1CCOCC1	x	x	-2	x	46*	66*
Oc1c(CN2CCOCC2)cc(CN2CCOCC2)c(O)c1CN1CCOCC1	x	x	-2	x	72*	77*
Cc1c(Cl)cnc(NC(=O)COC(=O)c2cccs2)c1Cl	5	x	4	x	5	x
Cc1ccc(C)c(OCC(=O)Nc2c(C)n(C)n(-c3ccccc3)c2=O)c1	-2	x	2	x	-1	x
CCCCCCOc1ccc(N2C(=O)CC(NCCc3ccc(S(N)(=O)=O)cc3)C2=O)cc1 (centres undefined)	1	-9	5	6	42*	8
CCOC(=O)c1ccc(NC(=S)N2CCSC2c2ccc(Cl)cc2)cc1 (centres undefined)	-4	-12	-9	-1	84*	0
Clc1ccc([C@H]2OC[C@@]3(CNCCc4c[nH]c5ccccc45)CS[C@H](c4ccc(Cl)cc4)N23)cc1	x	x	-4	x	-1	x
C[C@@H]1[C@@H](O)C[C@@]2(CC(=O)c3ccccc3O2)O[C@H]1c1ccccc1	x	x	2	x	3	x
CCOC(=O)CC[C@H]1CC[C@]2(CCCN(S(=O)(=O)C3CCCCC3)C2)O1	x	x	-7	x	-3	x
Cc1ccc(CN(C)C(=O)c2cc(COc3cccc(C(F)(F)F)c3)on2)o1	-5	-8	5	4	37*	34*
Cc1cc(C)c(NC(=O)COC(=O)c2cccc3c2C(=O)c2ccccc2C3=O)c(C)c1	-6	-3	0	4	1	x
O=C(Nc1nc2ncccn2c1-c1ccc(F)c(F)c1)c1ccc(F)cc1	x	x	1	x	-5	x
Cc1ccc(-n2c(N)c(C(=O)N3CCN(C)CC3)sc2=S)cc1	-4	-1	2	-1	86*	71*
O=c1c2cc(F)ccc2sn1-c1ccccc1Cl	x	x	2	x	61*	95*
COCc1cc(N2CCN(C(=O)OC(C)(C)C)C[C@@H]2C)ccc1N1CC[C@@H](O)C1	x	x	4	x	50*	9
C=CCn1c(SCC(=O)NCC2CCCO2)nc2scc(-c3ccco3)c2c1=O (centres undefined)	-1	5	11	2	26*	5
Cc1cc2nc3c(=O)[nH]c(=O)[nH]c3nc2c([N+](=O)[O-])c1N	x	x	-13	x	79*	112*
CCOC(=O)c1[nH]c(=S)n(Cc2ccccc2)c1C(=O)OCC	x	x	-7	x	7	x
CCCC(=O)OC12CCCN(C1)/C(=C/c1ccc(C#N)cc1)C2 (centres undefined)	x	x	-1	x	-1	x
COc1ccccc1-c1cccc2c3c([nH]c12)[C@@H]1C[C@H]2[C@@H](CN1CC3)[C@H](C)ON2C	x	x	7	x	1	x
COC(=O)C1CN(Cc2ccccc2)CCS(=O)(=O)N1Cc1ccc(Cl)cc1 (centres undefined)	x	x	1	x	-1	x
Cc1cc(C(=O)COC(=O)C(C)NC(N)=O)c(C)n1Cc1ccco1 (centres undefined)	-2	19	3	-4	-1	x
O=C(CNC(=O)c1ccccc1)NCC(=O)OCC(=O)c1ccc([N+](=O)[O-])cc1	-3	13	1	9	35*	49*
COc1ccc(NC(=O)CC2Sc3ncnn3C2=O)cc1 (centres undefined)	2	-3	3	0	86*	25*
Cc1ccc(-c2c(C#N)c(N)nc3c2CCCC3)o1	5	-2	-4	-6	-3	x
Cc1ccccc1CN1CCCCC(NC(=O)c2ccc(-c3ccccc3)cc2)C1=O (centres undefined)	x	x	0	x	-11	x
COc1cc(C(=O)NCc2nnc(SCC(=O)Nc3nc4ccccc4s3)o2)cc(OC)c1OC	9	3	-3	1	65*	5
CC1=CC(=O)C=CC1=Nc1ccc(N(C)C)cc1	x	x	-5	x	67*	41*
